Active and inactive are the calls of the source. No cut-off for these calls is given here.
Legend:
Mus musculus = organism: Mus musculus; assay: Toxicity in mouse L1210 cells allografted BDF1 mouse; type: organism-based
L1210 [1] = assay: Antileukemic activity against mouse L1210 cells allografted in BDF1 mouse assessed as increase in life span of host at 52.1 umol/kg, ip relative to control; type: functional
In short: (§1)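 BDF1 mice, 5 weeks old, were inoculated ip with 5×10^5 L1210 cells; test groups had 4 males and 4 females, controls 5 males and 5 females. A single ip dose was given on the day after inoculation, as a suspension in vehicle for the insoluble compounds. Read-out was increase in life span over controls, with survivors past 30 days counted as 30 days.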

[2] = Solubility of the compound; type: physicochemical
L1210 [3] = assay: Antileukemic activity against mouse L1210 cells allografted in BDF1 mouse assessed as host survival at 20.8 umol/kg, ip after 30 days; type: functional, organism-based
In short: (§2)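 BDF1 mice, 5 weeks old, were inoculated ip with 5×10^5 L1210 cells in 0.1 ml saline. Test groups were 4 male and 4 female mice; controls were 5 male and 5 female. Insoluble compounds were suspended in vehicle. Dosing was ip, either once on the day after inoculation or daily for 5 days. Read-out was increase in life span over controls. Mice alive beyond 30 days were counted as 30 days and scored as survivors.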

L1210 [4] = assay: Antileukemic activity against mouse L1210 cells allografted in BDF1 mouse assessed as increase in life span of host at 20.8 umol/kg, ip relative to control; type: functional; in short: as §1
L1210 [5] = assay: Antileukemic activity against mouse L1210 cells allografted in BDF1 mouse assessed as increase in life span of host at 25 umol/kg, po qd for 4 days relative to control; type: functional; conditions: 96 h
L1210 [6] = assay: Antileukemic activity against mouse L1210 cells allografted in BDF1 mouse assessed as increase in life span of host at 12.5 umol/kg, ip qd for 5 days relative to control; type: functional; conditions: 120 h; in short: as §2
L1210 [7] = assay: Antileukemic activity against mouse L1210 cells allografted in BDF1 mouse assessed as increase in life span of host at 25 umol/kg, ip qd for 5 days relative to control; type: functional; conditions: 120 h
In short: (§3)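 BDF1 mice, 5 weeks old, were inoculated ip with 5×10^5 L1210 cells; test groups had 4 males and 4 females, controls 5 males and 5 females. Dosing was ip, five times over the 5 days after inoculation, as a suspension in vehicle for the insoluble compounds. Read-out was increase in life span over controls.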

L1210 [8] = assay: Antileukemic activity against mouse L1210 cells allografted in BDF1 mouse assessed as increase in life span of host at 1 umol/kg, ip qd for 5 days relative to control; type: functional; conditions: 120 h; in short: as §2
L1210 [9] = assay: Antileukemic activity against mouse L1210 cells allografted in BDF1 mouse assessed as increase in life span of host at 25 umol/kg, sc qd for 5 days relative to control; type: functional; conditions: 120 h
L1210 [10] = assay: Antileukemic activity against mouse L1210 cells allografted in BDF1 mouse assessed as increase in life span of host at 5 umol/kg, sc qd for 5 days relative to control; type: functional; conditions: 120 h
L1210 [11] = assay: Antileukemic activity against mouse L1210 cells allografted in BDF1 mouse assessed as increase in life span of host at 5 umol/kg, po qd for 5 days relative to control; type: functional; conditions: 120 h
L1210 [12] = assay: Antileukemic activity against mouse L1210 cells allografted in BDF1 mouse assessed as increase in life span of host at 12.5 umol/kg, po qd for 5 days relative to control; type: functional; conditions: 120 h
L1210 [13] = assay: Antileukemic activity against mouse L1210 cells allografted in BDF1 mouse assessed as increase in life span of host at 5 umol/kg, ip qd for 5 days relative to control; type: functional; conditions: 120 h; in short: as §3
L1210 [14] = assay: Antileukemic activity against mouse L1210 cells allografted in BDF1 mouse assessed as increase in life span of host at 1 umol/kg, sc qd for 5 days relative to control; type: functional; conditions: 120 h
L1210 [15] = assay: Antileukemic activity against mouse L1210 cells allografted in BDF1 mouse assessed as increase in life span of host at 278 umol/kg, ip relative to control; type: functional; in short: as §1
L1210 [16] = assay: Antileukemic activity against mouse L1210 cells allografted in BDF1 mouse assessed as increase in life span of host at 5.21 umol/kg, ip relative to control; type: functional; in short: as §1
L1210 [17] = assay: Antileukemic activity against mouse L1210 cells allografted in BDF1 mouse assessed as increase in life span of host at 27.8 umol/kg, ip relative to control; type: functional; in short: as §1
L1210 [18] = assay: Antileukemic activity against mouse L1210 cells allografted in BDF1 mouse assessed as increase in life span of host at 1.11 umol/kg, ip qd for 5 days relative to control; type: functional; conditions: 120 h; in short: as §2
L1210 [19] = assay: Antileukemic activity against mouse L1210 cells allografted in BDF1 mouse assessed as increase in life span of host at 13.8 umol/kg, sc qd for 5 days relative to control; type: functional; conditions: 120 h
L1210 [20] = assay: Antileukemic activity against mouse L1210 cells allografted in BDF1 mouse assessed as increase in life span of host at 139 umol/kg, ip relative to control; type: functional; in short: as §2
L1210 [21] = assay: Antileukemic activity against mouse L1210 cells allografted in BDF1 mouse assessed as increase in life span of host at 27.8 umol/kg, po qd for 4 days relative to control; type: functional; conditions: 96 h
L1210 [22] = assay: Antileukemic activity against mouse L1210 cells allografted in BDF1 mouse assessed as increase in life span of host at 1.11 umol/kg, sc qd for 5 days relative to control; type: functional; conditions: 120 h
L1210 [23] = assay: Antileukemic activity against mouse L1210 cells allografted in BDF1 mouse assessed as increase in life span of host at 13.8 umol/kg, po qd for 4 days relative to control; type: functional; conditions: 96 h
L1210 [24] = assay: Antileukemic activity against mouse L1210 cells allografted in BDF1 mouse assessed as increase in life span of host at 5.56 umol/kg, ip qd for 5 days relative to control; type: functional; conditions: 120 h; in short: as §3
L1210 [25] = assay: Antileukemic activity against mouse L1210 cells allografted in BDF1 mouse assessed as increase in life span of host at 13.8 umol/kg, ip qd for 5 days relative to control; type: functional; conditions: 120 h; in short: as §2
L1210 [26] = assay: Antileukemic activity against mouse L1210 cells allografted in BDF1 mouse assessed as increase in life span of host at 5.56 umol/kg, sc qd for 5 days relative to control; type: functional; conditions: 120 h
L1210 [27] = assay: Antileukemic activity against mouse L1210 cells allografted in BDF1 mouse assessed as increase in life span of host at 5.56 umol/kg, ip relative to control; type: functional; in short: as §1
L1210 [28] = assay: Antileukemic activity against mouse L1210 cells allografted in BDF1 mouse assessed as increase in life span of host at 27.8 umol/kg, ip qd for 5 days relative to control; type: functional; conditions: 120 h; in short: as §3
L1210 [29] = assay: Antileukemic activity against mouse L1210 cells allografted in BDF1 mouse assessed as increase in life span of host at 5.56 umol/kg, po qd for 4 days relative to control; type: functional; conditions: 96 h
L1210 [30] = assay: Antileukemic activity against mouse L1210 cells allografted in BDF1 mouse assessed as increase in life span of host at 27.8 umol/kg, sc qd for 5 days relative to control; type: functional; conditions: 120 h
L1210 [31] = assay: Antileukemic activity against mouse L1210 cells allografted in BDF1 mouse assessed as increase in life span of host at 69.4 umol/kg, ip relative to control; type: functional; in short: as §1
L1210 [32] = assay: Antileukemic activity against mouse L1210 cells allografted in BDF1 mouse assessed as increase in life span of host at 4.17 umol/kg, ip relative to control; type: functional; in short: as §1
L1210 [33] = assay: Antileukemic activity against mouse L1210 cells allografted in BDF1 mouse assessed as increase in life span of host at 57.1 umol/kg, ip relative to control; type: functional; in short: as §1
L1210 [34] = assay: Antileukemic activity against mouse L1210 cells allografted in BDF1 mouse assessed as host survival at 4.17 umol/kg, ip after 30 days; type: functional, organism-based; in short: as §2
L1210 [35] = assay: Antileukemic activity against mouse L1210 cells allografted in BDF1 mouse assessed as host survival at 22.8 umol/kg, ip after 30 days; type: functional, organism-based; in short: as §2
L1210 [36] = assay: Antileukemic activity against mouse L1210 cells allografted in BDF1 mouse assessed as increase in life span of host at 22.8 umol/kg, ip relative to control; type: functional; in short: as §1
L1210 [37] = assay: Antileukemic activity against mouse L1210 cells allografted in BDF1 mouse assessed as host survival at 57.1 umol/kg, ip after 30 days; type: functional, organism-based; in short: as §2

## CCOCc1c(C(O)(CC(=O)OCC)C(=O)OCC)cc2n(c1=O)Cc1cc3ccccc3nc1-2 (stereo unspecified)
Mus musculus
  Activity: Toxic
L1210 [1]
  ILS at 52.1 µmol/kg: > 170%
[2]
  solubility: Insoluble
L1210 [3]
  Activity: inactive
L1210 [4]
  ILS at 20.8 µmol/kg: 55%

## C=CCC1(O)C(=O)OCc2c1cc1n(c2=O)Cc2cc3ccccc3nc2-1 (stereo unspecified)
L1210 [5]
  ILS at 25 µmol/kg: 21%
L1210 [6]
  ILS at 12.5 µmol/kg: 58%
L1210 [7]
  ILS at 25 µmol/kg: > 118%
L1210 [8]
  ILS at 1 µmol/kg: -2%
L1210 [9]
  ILS at 25 µmol/kg: 72%
L1210 [10]
  ILS at 5 µmol/kg: 9%
L1210 [11]
  ILS at 5 µmol/kg: 12%
L1210 [12]
  ILS at 12.5 µmol/kg: 40%
L1210 [13]
  ILS at 5 µmol/kg: 13%
L1210 [14]
  ILS at 1 µmol/kg: -2%

## C=CCC1(O)C(=O)OCc2c1cc1n(c2=O)Cc2cc3ccccc3nc2-1 (racemic)
L1210 [15]
  ILS at 278 µmol/kg: -43%
L1210 [16]
  ILS at 5.21 µmol/kg: -5%
Mus musculus
  Activity: Toxic
L1210 [17]
  ILS at 27.8 µmol/kg: 84%
L1210 [18]
  ILS at 1.11 µmol/kg: 14%
L1210 [19]
  ILS at 13.8 µmol/kg: 26%
L1210 [20]
  ILS at 139 µmol/kg: > 60%
L1210 [21]
  ILS at 27.8 µmol/kg: -1%
L1210 [22]
  ILS at 1.11 µmol/kg: -1%
[2]
  solubility: Insoluble
L1210 [23]
  ILS at 13.8 µmol/kg: -1%
L1210 [24]
  ILS at 5.56 µmol/kg: 42%
L1210 [25]
  ILS at 13.8 µmol/kg: > 105%
L1210 [26]
  ILS at 5.56 µmol/kg: 4%
L1210 [27]
  ILS at 5.56 µmol/kg: 16%
L1210 [28]
  ILS at 27.8 µmol/kg: -13%
L1210 [29]
  ILS at 5.56 µmol/kg: 3%
L1210 [30]
  ILS at 27.8 µmol/kg: 51%
L1210 [31]
  ILS at 69.4 µmol/kg: > 155%

## O=C(CC1(O)C(=O)OCc2c1cc1n(c2=O)Cc2cc3ccccc3nc2-1)c1ccccc1 (racemic)
L1210 [32]
  ILS at 4.17 µmol/kg: 26%
L1210 [33]
  ILS at 57.1 µmol/kg: 21%
L1210 [34]
  Activity: inactive
[2]
  solubility: Insoluble
L1210 [35]
  Activity: inactive
L1210 [36]
  ILS at 22.8 µmol/kg: 10%
L1210 [37]
  Activity: inactive

From ChEMBL document CHEMBL3272061, “Experiments of synthesis of dl-camptothecin. 4. Synthesis and antileukemic activity of dl-camptothecin analogues” (J Med Chem, 1976)
